Assay results taken from ChEMBL document CHEMBL4152234, “Aminobenzothiazole derivatives stabilize the thermolabile p53 cancer mutant Y220C and show anticancer activity in p53-Y220C cell lines” (Eur J Med Chem, 2018).
Activity calls are given as the source filed them. The rule behind the calls is not given here.

Columns and labels:
[1] = test system: Cellular tumor antigen p53 (Homo sapiens), P04637 [Y220C]; test: Activation of p53 Y220C mutant in human NUGC3 cells assessed as change in MSH2 mRNA level at 60 uM after 18 hrs by RT-PCR method relative to control; assay type: cell-based
In short: (§1)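 p53 signalling qPCR array covering 84 p53 pathway genes. Cells were exposed for 18 h, and compound and control wells both held 0.5% DMSO. Total RNA was extracted and purified. Fold-changes were calculated by the ΔΔCt method against the untreated sample, with β2-microglobulin (B2M) as the housekeeping gene. Each cell line was run in two independent biological replicates.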

[2] = target: T1, Cellular tumor antigen p53 (Homo sapiens, UniProt P04637); test: Activation of p53 in human NUGC4 cells assessed as change in SIRT1 mRNA level at 60 uM after 18 hrs by RT-PCR method relative to control; assay type: cell-based; conditions: read-out: FC
[3] = test system: Cellular tumor antigen p53 (Homo sapiens), P04637 [Y220C]; test: Activation of p53 Y220C mutant in human NUGC3 cells assessed as change in MDM2 mRNA level at 60 uM after 18 hrs by RT-PCR method relative to control; assay type: cell-based; in short: as §1
[4] = target: T1, Cellular tumor antigen p53; test: Activation of p53 in human NUGC4 cells assessed as change in E2F3 mRNA level at 60 uM after 18 hrs by RT-PCR method relative to control; assay type: cell-based; conditions: read-out: FC
In short: (§2)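 p53 signaling qPCR array of 84 p53-pathway genes. Cells were treated in 6-well plates for 18 h with 0.5% DMSO in compound and control samples. Total RNA was extracted and fold-changes were obtained by the ΔΔCt method against untreated control, with β2-microglobulin (B2M) as housekeeping gene. Two independent biological replicates per cell line.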

[5] = target: T1, Cellular tumor antigen p53; test: Activation of p53 in human NUGC4 cells assessed as change in JUN mRNA level at 60 uM after 18 hrs by RT-PCR method relative to control; assay type: cell-based; conditions: read-out: FC; in short: as §2
[6] = test system: Cellular tumor antigen p53 (Homo sapiens), P04637 [Y220C]; test: Activation of p53 Y220C mutant in human NUGC3 cells assessed as change in S1AH1 mRNA level at 60 uM after 18 hrs by RT-PCR method relative to control; assay type: cell-based; in short: as §1
[7] = target: T1, Cellular tumor antigen p53; test: Activation of p53 in human NUGC4 cells assessed as change in TNFRSF10D mRNA level at 60 uM after 18 hrs by RT-PCR method relative to control; assay type: cell-based; conditions: read-out: FC
Huh-7 = test: Upregulation of NOXA mRNA level in p53 Y220C mutant knockout human HuH7 cells at 30 uM after 18 hrs by RT-PCR method; assay type: functional, cell-based
[8] = target: T1, Cellular tumor antigen p53; test: Activation of p53 in human NUGC4 cells assessed as change in KRAS mRNA level at 60 uM after 18 hrs by RT-PCR method relative to control; assay type: cell-based; conditions: read-out: FC; in short: as §2
[9] = test system: Cellular tumor antigen p53 (Homo sapiens), P04637 [Y220C]; test: Activation of p53 Y220C mutant in human NUGC3 cells assessed as change in NFKB1 mRNA level at 60 uM after 18 hrs by RT-PCR method relative to control; assay type: cell-based; in short: as §1
[10] = test system: Cellular tumor antigen p53 (Homo sapiens), P04637 [Y220C]; test: Activation of p53 Y220C mutant in human NUGC3 cells assessed as change in IL6 mRNA level at 60 uM after 18 hrs by RT-PCR method relative to control; assay type: cell-based; in short: as §1
[11] = test system: Cellular tumor antigen p53 (Homo sapiens), P04637 [Y220C]; test: Activation of p53 Y220C mutant in human NUGC3 cells assessed as change in TADA3 mRNA level at 60 uM after 18 hrs by RT-PCR method relative to control; assay type: cell-based; in short: as §1
[12] = test system: Cellular tumor antigen p53 (Homo sapiens), P04637 [Y220C]; test: Activation of p53 Y220C mutant in human NUGC3 cells assessed as change in RPRM mRNA level at 60 uM after 18 hrs by RT-PCR method relative to control; assay type: cell-based; in short: as §1
[13] = test system: Cellular tumor antigen p53 (Homo sapiens), P04637 [Y220C]; test: Activation of p53 Y220C mutant in human NUGC3 cells assessed as change in BAX mRNA level at 60 uM after 18 hrs by RT-PCR method relative to control; assay type: cell-based
In short: (§3)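 p53 signalling qPCR array covering 84 genes. Cells were exposed for 18 h, with 0.5% DMSO in both compound and control samples. Total RNA was extracted and purified. Fold-changes were calculated by ΔΔCt using β2-microglobulin (B2M) as the housekeeping gene. Two independent biological replicates were run per cell line.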

[14] = test system: Cellular tumor antigen p53 (Homo sapiens), P04637 [Y220C]; test: Activation of p53 Y220C mutant in human NUGC3 cells assessed as change in E2F1 mRNA level at 60 uM after 18 hrs by RT-PCR method relative to control; assay type: cell-based; in short: as §3
[15] = test system: Cellular tumor antigen p53 (Homo sapiens), P04637 [Y220C]; test: Activation of p53 Y220C mutant in human NUGC3 cells assessed as change in BTG2 mRNA level at 60 uM after 18 hrs by RT-PCR method relative to control; assay type: cell-based; in short: as §3
[16] = test system: Cellular tumor antigen p53 (Homo sapiens), P04637 [Y220C]; test: Activation of p53 Y220C mutant in human NUGC3 cells assessed as change in CDK4 mRNA level at 60 uM after 18 hrs by RT-PCR method relative to control; assay type: cell-based; in short: as §3
[17] = test system: Cellular tumor antigen p53 (Homo sapiens), P04637 [Y220C]; test: Activation of p53 Y220C mutant in human NUGC3 cells assessed as change in BAI1 mRNA level at 60 uM after 18 hrs by RT-PCR method relative to control; assay type: cell-based; in short: as §3
[18] = target: T1, Cellular tumor antigen p53; test: Activation of p53 in human NUGC4 cells assessed as change in CCNH mRNA level at 60 uM after 18 hrs by RT-PCR method relative to control; assay type: cell-based; conditions: read-out: FC; in short: as §2
[19] = target: T1, Cellular tumor antigen p53; test: Activation of p53 in human NUGC4 cells assessed as change in IL6 mRNA level at 60 uM after 18 hrs by RT-PCR method relative to control; assay type: cell-based; conditions: read-out: FC; in short: as §2
[20] = target: T1, Cellular tumor antigen p53; test: Activation of p53 in human NUGC4 cells assessed as change in PTTG1 mRNA level at 60 uM after 18 hrs by RT-PCR method relative to control; assay type: cell-based; conditions: read-out: FC
[21] = test system: Cellular tumor antigen p53 (Homo sapiens), P04637 [Y220C]; test: Activation of p53 Y220C mutant in human NUGC3 cells assessed as change in TNF mRNA level at 60 uM after 18 hrs by RT-PCR method relative to control; assay type: cell-based; in short: as §1
[22] = target: T1, Cellular tumor antigen p53; test: Activation of p53 in human NUGC4 cells assessed as change in DNMT1 mRNA level at 60 uM after 18 hrs by RT-PCR method relative to control; assay type: cell-based; conditions: read-out: FC; in short: as §2
[23] = test system: Cellular tumor antigen p53 (Homo sapiens), P04637 [Y220C]; test: Activation of p53 Y220C mutant in human NUGC3 cells assessed as change in EGFR mRNA level at 60 uM after 18 hrs by RT-PCR method relative to control; assay type: cell-based; in short: as §3
[24] = test system: Cellular tumor antigen p53 (Homo sapiens), P04637 [Y220C]; test: Activation of p53 Y220C mutant in human NUGC3 cells assessed as change in CASP2 mRNA level at 60 uM after 18 hrs by RT-PCR method relative to control; assay type: cell-based; in short: as §3
[25] = test system: Cellular tumor antigen p53 (Homo sapiens), P04637 [Y220C]; test: Activation of p53 Y220C mutant in human NUGC3 cells assessed as change in PRKCA mRNA level at 60 uM after 18 hrs by RT-PCR method relative to control; assay type: cell-based; in short: as §1
[26] = target: T1, Cellular tumor antigen p53; test: Activation of p53 in human NUGC4 cells assessed as change in MLH1 mRNA level at 60 uM after 18 hrs by RT-PCR method relative to control; assay type: cell-based; conditions: read-out: FC; in short: as §2
[27] = test system: Cellular tumor antigen p53 (Homo sapiens), P04637 [Y220C]; test: Activation of p53 Y220C mutant in human HuH7 cells assessed as increase in BBC3 mRNA level at 30 uM after 18 hrs by RT-PCR method; assay type: cell-based
In short: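 Real-time PCR. Cells were treated for 18 h, with 0.5% DMSO in both compound and control samples. Relative mRNA levels were quantified by the ΔΔCt method as fold-change against the untreated sample. Each sample was measured in triplicate, and data are given as mean ± SEM with an unpaired t-test.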

For CCNC(=O)c1c(O)c(I)c(-n2cccc2)c2sc(N(CC)CC)nc12, the fold change (FC) [1] was 5.3, the fold induction at 60 µM [2] was 0.9 and the fold change (FC) [3] was 1. It also gave a fold induction at 60 µM [4] of 0.7, a fold induction at 60 µM [5] of 0.7 and a fold change (FC) [6] of 1.5. The fold induction at 60 µM [7] was 1, the Activity (Huh-7) was “inactive” and the fold induction at 60 µM [8] was 0.9. The fold change (FC) [9] was 1.5, the fold change (FC) [10] was 6.4 and the fold change (FC) [11] was 0.8. The fold change (FC) [12] was 1.4, the fold change (FC) [13] was 1.1 and the fold change (FC) [14] was 1. The fold change (FC) [15] was 1.9, the fold change (FC) [16] was 1.3 and the fold change (FC) [17] was 1.5. The fold induction at 60 µM [18] was 0.9, the fold induction at 60 µM [19] was 7.9 and the fold induction at 60 µM [20] was 0.9. The fold change (FC) [21] was 5.6, the fold induction at 60 µM [22] was 0.8 and the fold change (FC) [23] was 1. It also gave a fold change (FC) [24] of 1.1, a fold change (FC) [25] of 1.1 and a fold induction at 60 µM [26] of 1. The Activity [27] was “Active”.
